H9c2 protect – cardioprotection against H2O2-induced cell death, primary screen, uHTS, H9c2 cells, ATPLite luminescence | H9c2 cardiomyocytes, H2O2 injury protection, 2 h | protection from H2O2 cell death, % at 20 µM | 360,000 compounds, 0.63% hits | AID 588492, 2011;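 active = compounds giving at least 50% protection of heart cells from peroxide-induced death in the single-dose screen, raw or plate-pattern-corrected value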;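 also: 0% = DMSO wells with peroxide and 100% = DMSO wells without peroxide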
MT1-MMP act inh – blockers of MT1-MMP proenzyme processing, primary screen, HT1080 RFP-PRO-GFP cells, GFP/RFP fluorescence; Matrix metalloproteinase-14 (Homo sapiens), P50281; GFP/RFP ratio fluorescence, overnight; percent of plate control window, DMSO zero; GFP/RFP ratio change, % at 20 µM; 360,000 compounds, 0.061% hits;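 active = GFP/RFP ratio change of at least 30% with cell ATP level not reduced by more than half and red fluorescence within 50% of control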
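Test system: HT1080 RFP-PRO-GFP cells; Benchmarks: DMSO and RFP-L50D-GFP cell wells; Timing: cells overnight before dosing, compound overnight, 37 °C, 5% CO2; Compound: one 20 µM compound dose with 1% DMSO; Read-out: GFP/RFP fluorescence ratio.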
DAGLB inhibitor – DAGLB lipase inhibitors, primary screen, biochemical, fluorescence, HTS; Diacylglycerol lipase-beta (Homo sapiens), Q8NCG7; HEK293T DAGLB membrane lysate, EnzChek fluorogenic substrate; inhibition, % at 5.17 µM; 340,000 compounds, 0.059% hits; AID 504411, 2011; in the data active = inhibition above about 34%;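 also: 0% = enzyme with vehicle and 100% = wells lacking enzyme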
Target sequence (Q8NCG7 whole entry, looked up): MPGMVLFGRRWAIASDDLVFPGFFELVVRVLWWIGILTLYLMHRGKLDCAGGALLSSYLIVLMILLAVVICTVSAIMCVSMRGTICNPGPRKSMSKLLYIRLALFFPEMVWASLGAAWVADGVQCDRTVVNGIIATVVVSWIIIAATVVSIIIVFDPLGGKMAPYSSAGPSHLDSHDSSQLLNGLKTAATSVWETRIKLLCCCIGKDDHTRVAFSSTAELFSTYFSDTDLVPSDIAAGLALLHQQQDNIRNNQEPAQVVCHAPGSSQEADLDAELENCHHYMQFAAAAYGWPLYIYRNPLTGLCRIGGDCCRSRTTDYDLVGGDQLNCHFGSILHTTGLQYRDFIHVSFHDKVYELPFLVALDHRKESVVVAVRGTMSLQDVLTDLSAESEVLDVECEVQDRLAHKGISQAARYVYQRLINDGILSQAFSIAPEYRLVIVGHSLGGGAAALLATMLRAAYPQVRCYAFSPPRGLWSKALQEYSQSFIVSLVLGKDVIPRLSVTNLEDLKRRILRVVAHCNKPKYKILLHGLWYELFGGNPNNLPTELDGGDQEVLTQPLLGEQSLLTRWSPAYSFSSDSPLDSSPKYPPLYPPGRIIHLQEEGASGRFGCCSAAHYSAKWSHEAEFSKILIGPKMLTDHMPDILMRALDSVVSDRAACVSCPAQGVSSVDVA
DDE Tn6 FP inh – inhibitors of Tn6 peptide binding to fibrin DD(E), primary screen, biochemical, fluorescence polarization, human fibrin, Tn6 probe; Fibrin DD(E) TRITC-Tn6 fluorescence polarization displacement; 370,000 compounds, 0.21% hits; inhibition, % at 8.3 µM; AID 720509, 2013;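 active = inhibition above a per-campaign cutoff: mean of compounds within control limits plus 3 SD, cut at about 15% in these data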;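 also: 0% = median of all compound wells on the plate and 100% = blocking peptide control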
DDE Tn7 FP inh – inhibitors of Tn7 peptide binding to fibrin DD(E), primary screen, biochemical, fluorescence polarization, human fibrin, Tn7 probe; inhibition, % at 8.3 µM; Fibrinogen beta chain (Homo sapiens), P02675; FP displacement of FITC-Tn7 peptide from fibrin DD(E); 0% = median of compound wells per plate; AID 720508, 2013; 370,000 compounds, 0.13% hits;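 active = inhibition above the mean of compounds falling within the control limits plus 3 SD of them, cut at about 14% in these data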;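 also: 0% = plate median of compound wells and 100% = 10 µM Aha-Tn7 peptide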
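Assay system: Human clot-derived fibrin DD(E) complex | Buffer or medium: Tris/NaCl/CaCl2 buffer, pH 7.8 | Repeats: One replicate per compound | Benchmarks: Aha-Tn7 high control | Measure: % inhibition scaled between sample-field median and high-control FP | Schedule: 10 min plus 3 h, room temperature | Signal: Fluorescence polarization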
H9c2 TAG inh – inhibitors of triacylglycerol accumulation, primary screen, cell-based, uHTS, fluorescence, H9c2; H9c2 cells, Nile Red lipid (TAG) fluorescence; cells loaded with 200 µM oleic acid; 230,000 compounds, 0.66% hits; inhibition, % at 12.5 µM;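 active = pattern-corrected inhibition of lipid staining of at least 50% with the nuclear-stain viability signal not falling by more than 50%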;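 also: 0% = DMSO wells and 100% = triacsin C control wells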
MT1-MMP conf – MT1-MMP activation inhibitors, hit retest, confirmation, single concentration, fluorescence, HT1080 RFP-PRO-GFP cells; shares compounds with MT1-MMP act inh; GFP and RFP fluorescence ratio, overnight; inhibition, % at 20 µM; 200 compounds, 10% hits; AID 652235, 2013;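 active = inhibition of at least 50% in the primary cell screen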
Tn7 DDE conf – inhibitors of Tn7 peptide binding to fibrin DD(E), confirmation, biochemical, fluorescence polarization, human fibrin, Tn7 probe; shares compounds with DDE Tn7 FP inh; FP displacement of TRITC-Tn7 peptide from DD(E); 0% set at plate's compound-well median; inhibition, % at 8.3 µM; 460 compounds, 5% hits;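 active = inhibition above the campaign cutoff, the mean of compounds within control limits plus 3 SD, cut at about 14% in these data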;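 also: 100% = median FP of high control wells holding Aha-Tn7 inhibitor peptide; displacers lower polarization since freed probe rises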
DDE Tn7 FP ctr – counter-screen for inhibitors of Tn7 peptide binding to fibrin DD(E); shares compounds with DDE Tn7 FP inh; TRITC-Tn7 probe displacement, fluorescence polarization; inhibition, % at 8.3 µM; 460 compounds, 3% hits; AID 720633;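 active = inhibition above the cutoff, the mean of compounds lying between the control bounds plus 3 SD of those compounds, cut at about 17% in these data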;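 also: 0% = median of compound sample wells and 100% = excess unlabeled Aha-Tn7 peptide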
Tn6 DDE ctr – DD(E)-Tn6 binding inhibition, counter-screen; inhibition, % at 8.3 µM; AID 720621; 680 compounds, 2% hits; Fibrin DD(E), TRITC-Tn6 fluorescence polarization displacement; 0% = median of compound wells, not DMSO; shares compounds with DDE Tn6 FP inh;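 active = inhibition above the mean of test compounds lying between the control limits plus 3 SD of those, cut at about 14% in these data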;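 also: 0% = median of compound wells and 100% = wells with Aha-Tn7 blocking peptide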
Tn6 DDE conf – inhibitors of Tn6 peptide binding to fibrin DD(E), confirmation, biochemical, fluorescence polarization, human fibrin, Tn6 probe; shares compounds with DDE Tn6 FP inh; FP displacement of TRITC-Tn6 peptide from DD(E); 0% = per-plate median of test wells; inhibition, % at 8.3 µM; 680 compounds, 10% hits;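 active = inhibition above the mean of compounds lying within the control limits plus 3 SD, cut at about 16% in these data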;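 also: 100% = high control wells holding a competing inhibitor peptide at 10 µM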
* = called active by the depositor; . = no result given. A selection: hits, their analogues and other compounds. The true share with any hit is near 1.4%.

SMILES	H9c2 protect	MT1-MMP act inh	DAGLB inhibitor	DDE Tn6 FP inh	DDE Tn7 FP inh	H9c2 TAG inh	others
O=C(CCc1ccccc1)N[C@H]1[C@H](OCc2ccccc2)CCC[C@@]12C(=O)N(Cc1ccccc1)c1ccc(-c3cnccn3)cc12	.	.	.	-1	-5	.
Cc1ccc(-c2csc3ncnc(SCC(N)=O)c23)cc1	9	.	0	5	16*	3	Tn7 DDE conf=1;DDE Tn7 FP ctr=-1
Clc1ccccc1CSc1ncn(-c2ccccc2)n1	-5	3	-4	-6	-4	3
CSC1=NSC2=NC(=O)/C(=C\c3cccs3)C(=N)N12	-12	35*	8	-2	-4	.	MT1-MMP conf=30
Cc1cc(N2CCN(C(=O)OC(C)(C)C)C[C@H]2C)ccc1Br	.	.	.	1	5	.
Cc1cc2ccccc2n1CCNC(=O)Cc1cccc2ccccc12	5	43*	-59	46*	-1	8	MT1-MMP conf=2;Tn6 DDE ctr=12;Tn6 DDE conf=9
O=C(O)c1cccc(N2C(=O)c3cc([N+](=O)[O-])cc4cc([N+](=O)[O-])cc(c34)C2=O)c1	0	42*	6	-10	2	.	MT1-MMP conf=28
CCOC(=O)c1cc(-c2csc(N/N=C/c3ccccc3Cl)n2)on1	-1	-3	1	-7	8	9
COc1cccc(C(NC(C)=O)c2nc(-c3cccc(C(C)C)c3)cs2)c1 (centres undefined)	-10	6	.	-2	2	12
Oc1ccccc1N=Cc1c(O)ccc2oc3c(c12)CCCC3	7	-24	1	2	-7	-2
COc1cccc(-c2nnc(SCc3cc(C)ccc3C)n2Cc2ccco2)c1	.	.	.	1	-2	.
COc1cc(/C=C2/SC(=S)N(Cc3ccccc3)C2=O)cc(Cl)c1O	-16	9	-12	5	5	.
COc1cccc(-c2cc3nc(C)c(C)c(N4CCN(Cc5ccco5)CC4)n3n2)c1	.	.	.	-2	-8	.
CC(=O)Nc1ccc(NC(=O)[C@@H](NC(=O)c2ccccc2F)C(C)C)cc1	-2	0	0	10	15*	.	Tn7 DDE conf=3;DDE Tn7 FP ctr=3
CC(Cl)C(=O)N1CCC(C(=O)NC2CCCc3ccccc32)CC1 (centres undefined)	.	.	.	0	-8	.
O=C(OCc1cn([C@H]2CN(C(=O)C3CCCCC3)[C@@H](c3ccccc3)C[C@@H]2O)nn1)c1ccccc1	1	-3	-2	7	15*	-1	Tn7 DDE conf=3;DDE Tn7 FP ctr=6
CCOC(=O)C1=C(C)N=c2s/c(=C\c3ccc(OC(C)=O)c(OCC)c3)c(=O)n2C1/C=C/c1ccccc1 (centres undefined)	29	42*	-2	-3	-3	-7	MT1-MMP conf=-17
COc1ccc(OC)c(S(=O)(=O)Nc2ccc(CC(=O)O)cc2)c1	2	-6	-2	-1	17*	-13	Tn7 DDE conf=3;DDE Tn7 FP ctr=4
CCOC(=O)C1(Cc2ccccc2)CCN(Cc2ccnc3ccccc23)CC1	.	.	.	6	-2	.
FC(F)(F)c1cc(NCc2cccs2)n2ncnc2n1	-2	0	1	5	15*	.	Tn7 DDE conf=-6;DDE Tn7 FP ctr=-9
COc1ccccc1C(=O)NC(=S)/C=C1/N(C)c2ccccc2C1(C)C	-22	55*	27	3	1	.	MT1-MMP conf=31
Cc1ccc(C(=O)n2ccc3ccc(-c4ccc5ccn(Cc6ccccc6)c5c4)cc32)cc1	.	.	.	5	4	.
Cc1cc2ccccc2n1CCNC(=O)c1ccc(Br)o1	9	37*	7	17*	-4	-11	MT1-MMP conf=4;Tn6 DDE ctr=-3;Tn6 DDE conf=12
COCCCNC(=O)C[C@H]1C[C@@]2(C(=O)OC)C(=C[C@H](COCc3ccccc3)O[C@@H]2C)N(Cc2cccc3ccccc23)C1=O	.	.	.	-9	-5	.
C/C(=N\NC(=O)CSCc1ccc(Cl)cc1)c1ccc2c(c1)OCCO2	-24	3	-3	3	14*	-11	Tn7 DDE conf=3;DDE Tn7 FP ctr=-2
SMILES	H9c2 protect	MT1-MMP act inh	DAGLB inhibitor	DDE Tn6 FP inh	DDE Tn7 FP inh	H9c2 TAG inh	others
CC(C)=CCC/C(C)=C/CNCC(=O)N1c2ccccc2[C@]2(c3ccccc3)C[C@@H]3C(=O)N(C/C=C(\C)CCC=C(C)C)CC(=O)N3[C@H]12	.	.	.	0	-2	.
COc1ccc2[nH]c(=O)c(CN(C)C(=O)c3ccncc3)cc2c1	-2	-6	1	-1	15*	.	Tn7 DDE conf=-2;DDE Tn7 FP ctr=-4
Cc1cc2cc(CNC(=O)c3ccc(S(=O)(=O)N4CCCCC4)cc3)ccc2n1C	5	40*	5	164*	2	16	MT1-MMP conf=4
CCOC(=O)[C@]12CCCC=C1N(CCCOC)C(=O)[C@@H]2CC(=O)N1CCSCC1	.	.	.	-1	-5	.
COc1cccc(NC(=O)CN(C)CC(=O)NCc2ccco2)c1	9	-5	-3	7	-8	-9
O=C(CSc1nnc(COc2ccccc2)n1-c1ccc(Cl)cc1)Nc1ccccc1-c1ccccc1	.	.	.	-6	-1	.
COC(=O)c1ccc2c(c1)C(C)(C)C(/C=C/c1ccc(OC)c(OC)c1OC)=[N+]2C	-20	51*	7	129*	-29	125	MT1-MMP conf=20;Tn6 DDE ctr=-11;Tn6 DDE conf=-17
CNCCC1Sc2ccccc2Oc2ccccc21 (centres undefined)	10	-28	-2	9	14*	9	Tn7 DDE conf=-1;DDE Tn7 FP ctr=-2

Source: PubChem BioAssay (several laboratories)
